Assay outcomes as filed in PubChem.
OX1R antag-1: antagonists of human orexin 1 receptor (OX1R); Orexin/Hypocretin receptor type 1 (Homo sapiens), O43613; OX1R-expressing cells, FRET antagonist read-out; inhibition, % at 6.6 µM; actives 1.8% (n = 330,000); in the data active means inhibition mostly above about 38%, no sharp cut-off; inactive means mostly below about 40%
Target sequence (O43613 whole entry, looked up): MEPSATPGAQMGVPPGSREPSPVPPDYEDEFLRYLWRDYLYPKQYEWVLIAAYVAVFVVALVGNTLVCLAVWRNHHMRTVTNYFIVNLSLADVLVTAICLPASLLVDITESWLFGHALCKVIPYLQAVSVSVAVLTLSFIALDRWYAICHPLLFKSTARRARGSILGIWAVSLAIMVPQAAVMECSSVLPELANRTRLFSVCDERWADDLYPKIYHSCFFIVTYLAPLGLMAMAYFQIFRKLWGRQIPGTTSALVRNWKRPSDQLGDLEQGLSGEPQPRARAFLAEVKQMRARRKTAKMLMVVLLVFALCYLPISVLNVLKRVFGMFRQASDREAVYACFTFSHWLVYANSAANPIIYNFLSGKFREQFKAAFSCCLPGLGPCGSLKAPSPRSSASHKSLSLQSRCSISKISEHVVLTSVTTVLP
GalR3 antag: GalR3 antagonists in HEK293 cells, primary screen, cell-based, fluorescence readout; HEK293 GalR3-CNG cAMP membrane potential fluorescence; galR3 body fused to GalR1 C-terminus; actives 0.44% (n = 360,000); inhibition, % at 3 µM; Galanin receptor type 3 (Homo sapiens), O60755;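 active means inhibition above the screen-wide average plus 3 SD, cut at about 13% in these data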;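 further: forskolin and galanin both at EC90 stimulate the cells; cAMP rise reported by CNG channel membrane potential dye signal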
GPR7 antag: GPR7 receptor antagonists, primary screen, cell-based, fluorescence, single concentration. Neuropeptides B/W receptor type 1 (Homo sapiens), P48145. GPR7-expressing cells, fluorescence antagonist assay. inhibition, % at 4.4 µM. actives 1.1% (n = 290,000). AID 1861, 2009; in the data active means inhibition above about 16%, passing the limit was not always enough;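 further: cells stimulated with the agonist NPW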
OX1R antag-2: OX1R (HCRTR1) antagonists, primary screen, fluorescence, CHO/OX1R cells, Fluo-8 calcium, orexin A; actives 0.43% (n = 330,000); Fluo-8 calcium fluorescence; inhibition, % at 5 µM;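 active means inhibition above its plate's threshold, mean inhibition of all tested compounds on the plate plus 3 SD, cut at about 37% in these data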
CHO parental Ca: ATP-evoked calcium signal inhibitors, parental CHO, primary screen, counter-screen for OX1R antagonist project, cell-based, fluorescence, Fluo-8 calcium dye; actives 0.63% (n = 330,000); parental CHO-K1, ATP-induced calcium, Fluo-8 fluorescence; AID 463079, 2010; inhibition, % at 5.6 µM;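 active means inhibition above that plate's mean sample inhibition plus 3 SD, cut at about 26% in these data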
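Measured by: calcium-sensitive Fluo-8 fluorescence / Test system: CHO parental line / Controls: ATP-challenged DMSO wells low, unchallenged DMSO wells high / Measure: % inhibition / Compound: single nominal dose of 5.6 µM per compound / Replicates: single well per compound, no replicates / Reagent: ATP as calcium-mobilizing challenge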
GPR7 antag conf: GPR7 receptor antagonists, confirmation, cell-based, fluorescence, single concentration; shares compounds with GPR7 antag; GPR7-expressing cells, calcium fluorescence antagonist mode; inhibition, % at 4.4 µM; actives 52% (n = 2,400); AID 1952, 2009; in the data active means inhibition above about 24%;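 further: stimulated with the GPR7 agonist NPW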
MCHR1 antagonist: MCHR1 antagonists in cells, counter-screen for GPR7 antagonist project, cell-based, fluorescence, human. shares compounds with GPR7 antag. MCHR1-expressing cells, fluorescence antagonist assay. inhibition, % at 4.4 µM. actives 62% (n = 2,400); in the data active means inhibition above about 22%
OX1R Ca confirm: OX1R (HCRTR1) antagonists, confirmation, fluorescence, CHO/OX1R cells, Fluo-8 calcium, orexin A; actives 38% (n = 1,100); AID 492963, 2010; orexin A calcium Fluo-8 fluorescence; shares compounds with OX1R antag-2; inhibition, % at 5 µM; in the data active means inhibition above about 29%
CHO Ca triplic: ATP-evoked calcium inhibition in parental CHO, counter-screen for OX1R antagonist project, cell-based, fluorescence, CHO-K1, triplicate; ATP-induced calcium, Fluo-8 fluorescence; inhibition, % at 5.6 µM; shares compounds with OX1R antag-2; actives 9.3% (n = 1,100); AID 492965, 2010;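 active means inhibition above a per-plate limit, the mean inhibition of that plate's test compounds plus 3 SD, cut at about 25% in these data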
GalR3 conf: GalR3 antagonist hit confirmation, cell-based, fluorescence, triplicate. shares compounds with GalR3 antag. HEK293 GalR3 CNG cAMP biosensor, membrane potential fluorescence; galR3 fused to GalR1 carboxy tail; challenged with forskolin and galanin at EC90. inhibition, % at 3 µM. actives 59% (n = 1,600);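 active means inhibition above the primary screen's cutoff, the mean inhibition of all screened compounds plus 3 SD, cut at about 13% in these data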
CNG parental: nonspecific cAMP agonists in parental HEK-CNG cells, counter-screen for GalR3 antagonist project, cell-based, fluorescence, high throughput; shares compounds with GalR3 antag; HEK293-CNG parental cells, cAMP membrane potential fluorescence; normalised: DMSO wells 0%, forskolin wells 100%; activation, % at 3 µM; actives 10% (n = 1,600); AID 652268, 2013; in the data active means activation above about 1.3%
Of the large screens only hits and unclear results are named; the others gave an inactive call (follow-up assays come after a bar, where shown). Shown are actives, neighbours in structure and some others; about 3.1% of the full set was active somewhere.

CCOc1ccccc1NC(=O)c1cc(S(=O)(=O)NCc2ccco2)ccc1F	GPR7 antag 24.3, OX1R antag-2 39.8 | GPR7 antag conf inactive | MCHR1 antagonist inactive | OX1R Ca confirm inactive | CHO Ca triplic inactive
COc1ccc(NS(=O)(=O)c2ccc(OC)c(N(C)S(=O)(=O)c3ccc(Cl)cc3)c2)cc1	GalR3 antag 25, GPR7 antag 27, OX1R antag-2 61 | GPR7 antag conf 29 | MCHR1 antagonist 52 | OX1R Ca confirm inactive | CHO Ca triplic 25 | GalR3 conf 62 | CNG parental inactive
COc1ccc(-c2nc3cc(C)c(Br)c(C)n3c2Cc2ccc(C)cc2)cc1OC	none (no result: OX1R antag-1, GPR7 antag, OX1R antag-2, CHO parental Ca)
Cc1cc(OCC(=O)Nc2ccncc2)cc(C)c1Cl	GalR3 antag 16, GPR7 antag 29, OX1R antag-2 53, CHO parental Ca 44 | GPR7 antag conf 36 | MCHR1 antagonist 60 | GalR3 conf 37 | CNG parental inactive
CC(=O)c1cccc(NS(=O)(=O)c2ccc(C(=O)Nc3ccccc3)cc2)c1	OX1R antag-1 74, GalR3 antag 56, GPR7 antag 22, OX1R antag-2 70, CHO parental Ca 71 | GPR7 antag conf 29 | MCHR1 antagonist 50 | GalR3 conf 71 | CNG parental inactive
CC(C)(C)C(=O)NC(=S)NNC(=O)c1ccc(Cl)cc1Cl	GalR3 antag 16, GPR7 antag 32, OX1R antag-2 63, CHO parental Ca 52 | GPR7 antag conf 40 | MCHR1 antagonist 37 | GalR3 conf 13 | CNG parental inactive
C[C@H](NC(=O)c1nc[nH]c1C(=O)N1CCN(c2ccccc2)CC1)c1ccccc1	none (no result: GPR7 antag)
CCn1cc(C(=O)NCCCN2CCCC(C)C2)c(=O)c2cc(S(=O)(=O)N(C)C3CCCCC3)ccc21 (configuration not stated)	none
CN(C)S(=O)(=O)N1CCC(Oc2ccc(C(=O)NC3Cc4ccccc4C3)cc2)CC1	GalR3 antag 30, GPR7 antag 51 | GPR7 antag conf 66 | MCHR1 antagonist 75 | GalR3 conf 99 | CNG parental inactive
C=CCn1c(NCCc2ccccc2)nc2c1c(=O)n(C)c(=O)n2C	none | OX1R Ca confirm inactive | CHO Ca triplic inactive
C=CCSc1nsc(NC(=O)Nc2ccc(F)cc2)n1	OX1R antag-1 70.1, GalR3 antag 68.7, GPR7 antag 35.6, CHO parental Ca 50.7 | GPR7 antag conf 61.3 | MCHR1 antagonist 61.0 | GalR3 conf 39.8 | CNG parental inactive
CC(C)N(CCc1ccncc1)C(=S)Nc1ccc(F)c(Cl)c1	none | OX1R Ca confirm inactive | CHO Ca triplic inactive
O=[N+]([O-])c1cccc(CNC2CCCCCC2)c1	none
O=C(c1ccccc1)c1ccc(Cn2cc(-c3ccccc3)nn2)cc1	GalR3 antag 25, GPR7 antag 41 | GPR7 antag conf 47 | MCHR1 antagonist 61 | GalR3 conf 56 | CNG parental inactive
Cc1ccc(NC(=O)CSc2nn(-c3ccccc3)c(=S)s2)cc1S(=O)(=O)N(C)C	GalR3 antag 71.5, GPR7 antag 21.4 | GPR7 antag conf 56.1 | MCHR1 antagonist 68.0 | GalR3 conf 93.1 | CNG parental inactive
CN(C)c1ccc(/C=C/C=C2/SC(=S)N(c3ccccc3)C2=O)cc1	none | OX1R Ca confirm 57 | CHO Ca triplic 60
CCC(c1nnnn1-c1ccc2c(c1)OCCO2)N1CCN(Cc2c(F)cccc2Cl)CC1 (configuration not stated)	none (no result: OX1R antag-1, GPR7 antag, OX1R antag-2, CHO parental Ca)
Cc1ccc2nc(N3C(=O)C(O)=C(C(=O)c4ccco4)C3c3ccc(O)cc3)sc2c1 (configuration not stated)	none
CC1CCC/C(=N\NC(=S)Nc2ccccc2)C1 (configuration not stated)	none | OX1R Ca confirm inactive | CHO Ca triplic inactive
COC(=O)C1CCCCN1C(=O)c1cc(COc2cccc3cnccc23)on1 (configuration not stated)	GalR3 antag 106, GPR7 antag 35, CHO parental Ca 54 | GPR7 antag conf 28 | MCHR1 antagonist 53 | GalR3 conf 107 | CNG parental inactive
N#Cc1c(C(F)(F)F)cc(-c2ccco2)nc1SCc1ccccn1	none | OX1R Ca confirm inactive | CHO Ca triplic inactive
Cc1cc(OCC(=O)Nc2cccc(S(=O)(=O)N3CCCCC3)c2)ccc1Cl	none (no result: GPR7 antag) | OX1R Ca confirm inactive | CHO Ca triplic inactive
Cc1ccc(NC(=O)CSc2ncnc3ccccc23)cc1S(=O)(=O)N1CCCCC1	GalR3 antag 84.9, GPR7 antag 23.5 | GPR7 antag conf 58.1 | MCHR1 antagonist 63.5 | GalR3 conf 104.0 | CNG parental inactive
COc1cc(/C=C(\C#N)c2nc3ccc(C)cc3[nH]2)c([N+](=O)[O-])cc1OC	none
O=C(c1cc2sccc2n1Cc1ccc(F)cc1)N1CCN(c2nc3ccccc3s2)CC1	GalR3 antag 17, GPR7 antag 32, CHO parental Ca 37 | GPR7 antag conf 28 | MCHR1 antagonist 38 | GalR3 conf 73 | CNG parental inactive
CCn1cc(CCC(=O)Nc2ccc(Oc3cccnc3)cc2)c2ccccc21	none (no result: OX1R antag-1, GPR7 antag, OX1R antag-2, CHO parental Ca)
CN(C)CCCNS(=O)(=O)c1ccc(NC2CCCCCC2)c([N+](=O)[O-])c1	GalR3 antag 78.0, GPR7 antag 22.8 | GPR7 antag conf 47.6 | MCHR1 antagonist 50.6 | GalR3 conf 100.3 | CNG parental 1.6
